# Assay results published in ChEMBL document CHEMBL3352347, “ΔF508-CFTR correctors: synthesis and evaluation of thiazole-tethered imidazolones, oxazoles, oxadiazoles, and thiadiazoles” (Bioorg Med Chem Lett, 2014).
# Biological target: Cystic fibrosis transmembrane conductance regulator (Homo sapiens, UniProt P13569, F508DEL)
# Experiment: (§1) Activity of human CFTR F508 deletion mutant expressed in FRT cells assessed as potentiation of genistein-induced iodine ion influx after 24 hrs by YFP-H148Q/I152L fluorescent quenching assay
# Type: cell-based
# Settings: not given; call rule not given here
# Outline: (§2)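 FRT cells co-expressing human ΔF508-CFTR and the iodide-sensitive YFP-H148Q/I152L sensor were incubated 24 h with each compound. Iodide influx, used as a chloride surrogate, was then read from the kinetics of YFP quenching after iodide addition, with cells stimulated by a cAMP agonist plus genistein. Corrector activity was derived from influx versus concentration data.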
# Sequence of Cystic fibrosis transmembrane conductance regulator (Homo sapiens, UniProt P13569, F508DEL) (P13569 as listed by the source): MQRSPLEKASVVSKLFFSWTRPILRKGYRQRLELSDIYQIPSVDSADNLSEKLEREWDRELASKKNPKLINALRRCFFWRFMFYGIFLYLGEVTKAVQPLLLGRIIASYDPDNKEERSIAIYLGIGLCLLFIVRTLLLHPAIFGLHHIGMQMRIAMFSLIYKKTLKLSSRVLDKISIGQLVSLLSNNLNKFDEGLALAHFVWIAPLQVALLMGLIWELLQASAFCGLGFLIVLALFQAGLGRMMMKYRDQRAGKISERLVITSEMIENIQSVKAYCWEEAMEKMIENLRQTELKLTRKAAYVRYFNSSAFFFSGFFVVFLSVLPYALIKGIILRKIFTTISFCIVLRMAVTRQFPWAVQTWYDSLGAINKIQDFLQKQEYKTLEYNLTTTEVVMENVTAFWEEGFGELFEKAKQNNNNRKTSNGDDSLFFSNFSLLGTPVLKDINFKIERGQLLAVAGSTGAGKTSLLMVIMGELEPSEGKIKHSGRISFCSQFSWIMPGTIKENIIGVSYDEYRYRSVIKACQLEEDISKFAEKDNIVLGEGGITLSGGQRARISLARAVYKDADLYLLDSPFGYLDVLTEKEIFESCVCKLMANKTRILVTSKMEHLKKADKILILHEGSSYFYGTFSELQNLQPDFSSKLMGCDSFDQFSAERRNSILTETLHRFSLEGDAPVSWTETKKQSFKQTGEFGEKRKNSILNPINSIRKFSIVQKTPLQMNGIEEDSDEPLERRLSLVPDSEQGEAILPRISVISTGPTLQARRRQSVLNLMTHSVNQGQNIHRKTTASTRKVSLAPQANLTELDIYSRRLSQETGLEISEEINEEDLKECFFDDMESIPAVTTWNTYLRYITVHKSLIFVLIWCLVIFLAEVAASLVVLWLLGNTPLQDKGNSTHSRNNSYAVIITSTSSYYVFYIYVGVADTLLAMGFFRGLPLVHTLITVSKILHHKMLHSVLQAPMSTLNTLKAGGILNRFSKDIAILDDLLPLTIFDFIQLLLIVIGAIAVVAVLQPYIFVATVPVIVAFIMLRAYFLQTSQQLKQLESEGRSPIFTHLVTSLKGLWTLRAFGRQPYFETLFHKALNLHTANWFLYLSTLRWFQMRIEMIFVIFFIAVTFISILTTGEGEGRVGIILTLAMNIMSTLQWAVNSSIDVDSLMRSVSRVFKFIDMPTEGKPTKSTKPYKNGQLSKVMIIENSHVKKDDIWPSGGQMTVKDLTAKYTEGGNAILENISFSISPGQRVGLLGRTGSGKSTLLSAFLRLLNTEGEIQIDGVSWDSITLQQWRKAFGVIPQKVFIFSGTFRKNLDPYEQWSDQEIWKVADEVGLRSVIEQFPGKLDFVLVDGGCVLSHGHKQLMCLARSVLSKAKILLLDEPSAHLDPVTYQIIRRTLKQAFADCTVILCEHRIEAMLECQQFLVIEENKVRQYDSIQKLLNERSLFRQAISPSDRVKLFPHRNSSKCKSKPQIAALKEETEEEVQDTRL
row,Compound,EC50
1,COc1ccc(Cl)cc1Nc1nc(-c2sc(NC(=O)C(C)(C)C)nc2C)cs1,870 nM
2,COc1ccc(Cl)cc1Nc1ncc(-c2sc(NC(=O)C(C)(C)C)nc2C)o1,740 nM

# Results, then the compound that gave them:
row,EC50,Compound
1,660 nM,COc1ccc(Cl)cc1Nc1nnc(-c2csc(NC(=O)C(C)(C)C)n2)o1
2,590 nM,COc1ccc(Cl)cc1Nc1nc(-c2nnc(NC(=O)C(C)(C)C)o2)cs1

# Biological target: Cystic fibrosis transmembrane conductance regulator (Homo sapiens, UniProt P13569)
# Sequence (P13569 as listed by the source): as above
# Experiment: as §1
# Type: cell-based
# Settings: frt
# Outline: as §2
row,EC50,Compound
1,Not Active,COc1ccc(Cl)cc1-n1cc(-c2sc(NC(=O)C(C)(C)C)nc2C)[nH]c1=O
2,Not Active,COc1ccc(Cl)cc1Nc1nnc(-c2csc(NC(=O)C(C)(C)C)n2)s1
3,Not Active,COc1ccc(Cl)cc1Nc1nc(C)c(-c2csc(NC(=O)C(C)(C)C)n2)s1
